# Bioassay records deposited in PubChem by several laboratories.
# Compounds with a hit are over-represented: about 1.5% of the library has one in this group of screens.
# Pemphigus Ab inh = blocks pemphigus antibody binding to human desmoglein-3 | binding (percent of control), % at 10 µM | 310,000 compounds, 0.48% hits | AID 588358 | P32926 | DSG3-coupled beads, scFv-anti-DSG3-GFP binding, flow cytometry; active compounds read low;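 active means binding more than 3 SD below its plate's average and above zero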;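 further: hits lower antibody fragment binding to DSG3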
# T cell modulator = T cell immune modulators affecting CD8 T cell-vesicle binding; 2C CD8+ T cell-vesicle binding, flow cytometry; active compounds read low; response (vesicle binding), % at 7 µM; 330,000 compounds, 0.068% hits;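 active means response, share of CD8 T cells binding vesicles, and their 90th percentile fluorescence all below set limits, cut at about 80% in these data, passing the limit was not always enough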;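 further: values below 100% mean blocked vesicle binding to the CD8+ T cells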
#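 System: murine 2C transgenic CD8+ T lymphocytes; also added: QL9-loaded Drosophila micro-vesicles; times: binding 1.5 h at 37 °C; measured by: flow cytometry, PE anti-B7-1 (FL2) versus Alexa647 anti-CD8 (FL8), PFA-fixed; control set: Peptide-free naked vesicles (low) and QL9 vesicles with 0.7% DMSO vehicle (high)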
# LANA-H2A inh = blocks KSHV LANA binding to histone H2A/H2B | Q9QR71 | cell-free LANA-H2A/H2B peptide, fluorescence polarization | inhibition, % (test concentration not listed) | 320,000 compounds, 0.6% hits; in the data active means inhibition mostly above about 10%, no sharp cut-off; inactive means mostly below about 6.7%
# Arrestin-AP2 inh = human beta-arrestin and AP2 interaction inhibition; FITC-arrestin peptide / GST-AP2 beads, flow cytometry; AP2 beta2 appendage carries R879A mutation; inhibition, % at 10 µM; 340,000 compounds, 0.31% hits; AID 504490;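 active means inhibition above a set limit, near 3 SD of compounds lacking own fluorescence, cut at about 54% in these data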;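 further: plate controls were DMSO wells for no effect and 5 µM unlabelled arrestin peptide for full effect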
#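 System: GST-tagged AP2 beta2-adaptin appendage (R879A) on 4 µm glutathione beads / Reagent: FITC-arrestin peptide, 50 nM / Detection: HyperCyt-sampled flow cytometry, FL1 channel, ex 488/em 535 nm / Timing: 12 min plus 1 h, RT / Buffer or medium: PBS plus Tween 20 (0.05%) and BSA (0.1%)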
# HDAC3 inhib = human HDAC3 inhibition | O15379 | inhibition, % at 8.3 µM | 320,000 compounds, 0.15% hits | recombinant HDAC3, fluorogenic peptide/trypsin coupled, fluorescence; in the data active means inhibition above about 26%, passing the limit was not always enough
# Active calls of the source: *; i = inactive; nt = no result shown; + = active, no number.
SMILES,Pemphigus Ab inh,T cell modulator,LANA-H2A inh,Arrestin-AP2 inh,HDAC3 inhib
COc1ccc(C2C(C(=O)N3CCCC3)c3cc(OC)c(OC)cc3C(=O)N2C)cc1OC (stereo not drawn),nt,344.1,2.5,4.1,2.7
c1ccc(CNc2ccc(N3CCOCC3)cc2)cc1,nt,359.9,17.3*,2.2,3.3
COc1cccc(C(=O)Oc2cc(N)n(S(=O)(=O)c3ccc(C)cc3)n2)c1OC,nt,437.6,4.7,-4.9,53.4*
CCOC(=O)C1=C(COC(=O)c2c(OC)cccc2OC)NC(=O)NC1C (stereo not drawn),106.2,569.6,-7.0,-1.6,2.5
O=C1c2ccccc2C(=O)C1(O)O,nt,i,30.5*,nt,9.4
O=C1C=C(C#Cc2ccc(Oc3ccccc3)cc2)C[C@@H](c2ccc(F)cc2)C1,105.7,nt,nt,nt,nt
CCCN1CCN(C(=O)CCn2c(=O)c3cccn3c3cccnc32)CC1,93.0,411.5,1.8,6.9,7.8
Cc1oc2c(cc(NS(=O)(=O)c3ccc(F)cc3)c3ccccc32)c1C(=O)O,117.1,305.0,5.2,21.3,8.7
S=C1NC2=C(CCCC2=C2SCCCS2)C(c2ccccc2)N1 (stereo not drawn),109.3,170.5,-2.5,24.0,43.3*
Cc1ccc(S(=O)(=O)NCCNS(=O)(=O)c2ccc(C)cc2)cc1,636.5,297.2,19.4*,-123.5,9.4
CCOc1ccc(-n2nc3ccc(NC(=O)c4ccc5c(c4)OCCO5)cc3n2)cc1,5.0*,208.6,-3.7,-4.7,-5.8
Cc1ccc(C(=O)Oc2cc(N)n(S(=O)(=O)c3ccc(F)cc3)n2)cc1,nt,363.5,-3.2,-8.1,-2.2
S=c1[nH]nc(COc2ccccc2)n1/N=C/C=C/c1ccccc1,101.7,356.8,-1.5,-17.8,-8.7
C[C@@H]1c2ccccc2N2C[C@H](Cc3ccc(C(=O)c4ccccc4)cc3)C[C@@H]12,100.6,nt,nt,nt,nt
O=c1c2c([N+](=O)[O-])cc([N+](=O)[O-])cc2sn1Cc1ccccc1,36.9*,3.5,0.5,13.7,15.8
Cc1ccc(NC(=O)c2c3c(nc4ccccc24)CCC3)cc1S(=O)(=O)N(C)C,45.4*,202.0,-5.3,16.8,-2.0
CC(C)COc1ccc(C(=O)N2C(=O)c3ccc(N)cc3C2=O)cc1,39.2*,110.0,-5.3,-5.4,4.2
Cc1cc(C)c(NC(=O)CCCCCNC2CCCCC2)c(C)c1,106.5,830.8,6.7,-0.5,-1.0
CC(=O)Nc1ccc(NC(=O)Nc2ccc(C)cc2C)cc1,85.0,258.3,14.9*,6.1,5.8
Cc1ccc(S(=O)(=O)NNC(=O)CCCCC(=O)NNS(=O)(=O)c2ccc(C)cc2)cc1,101.9,130.8,7.7*,18.1,-2.5
Cc1cc(C(=O)CS(=O)(=O)c2ccc(F)cc2)cc(C)c1O,102.9,273.4,0.7,66.8*,9.2
Cc1cc(NC(=O)C2CCCCC2)n(-c2nc3ccccc3[nH]2)n1,102.9,400.7,-1.7,-3.9,8.0
Clc1ccsc1-c1ccnc(-n2cccc2)n1,108.4,878.9,0.8,29.2,-0.4
Cc1nc(Nc2ccccc2)sc1C(=O)c1ccccc1,80.2*,244.4,0.7,22.8,5.0
O=C(NCCc1ccc(F)cc1)C1CCN(C(=O)Nc2ccccc2)CC1,100.9,294.2,-12.7,4.7,-3.8
SMILES,Pemphigus Ab inh,T cell modulator,LANA-H2A inh,Arrestin-AP2 inh,HDAC3 inhib
CCN(Cc1nc(-c2ccccc2)no1)C(=O)c1ccoc1C,106.8,305.8,1.6,-0.6,0.2
Cc1ccc2c(c1)N(C(C)C(=O)NCc1cccs1)C(=O)CO2 (stereo not drawn),103.8,127.6,19.6*,-0.9,2.3
COc1ccc(N2CC(C(=O)Nc3ccc(S(=O)(=O)N4CCCC4)cc3)CC2=O)cc1 (stereo not drawn),30.5*,199.9,3.6,33.4,-3.1
Cc1ccc(S(=O)(=O)c2nc(-c3ccccc3F)oc2N2CC(C)OC(C)C2)cc1 (stereo not drawn),nt,308.8,58.6*,10.9,4.8
COc1ccc2cc(C3=CCCCC3)ncc2c1,105.9,867.4,-1.4,7.6,-1.3
O=C(Nc1ccc2c(c1)nc1n2CCN(Cc2ccccc2)C1)c1cccs1,100.0,231.9,6.9,-0.3,2.5
Cc1cc(OC(C)C(=O)NCCCN2CCOCC2)c2c(C)c(C)c(=O)oc2c1 (stereo not drawn),101.1,72.0,-0.9,-0.9,-32.1
C[C@H](CO)N1C[C@H](C)[C@@H](CN(C)C(=O)Nc2ccc(C(F)(F)F)cc2)Oc2c(NC(=O)NC3CCCCC3)cccc2C1=O,99.7,977.8,-2.6,4.5,16.7
CC(C)CCNC(=O)C(=O)NCC1OCCCN1S(=O)(=O)c1cccs1 (stereo not drawn),106.2,187.5,-2.3,23.6,-1.4
CCC(=O)N1c2ccccc2NC2=C(C(=O)CC(c3ccco3)C2)C1c1ccco1 (stereo not drawn),96.0,227.5,-1.3,7.7,1.3
C/C=C/C=C/C(=O)N1CC2(CC(c3cccc(NC(=O)/C=C/C)c3)=NO2)C[C@@H]1C(N)=O (stereo partly drawn),94.9,330.9,-4.5,-3.0,3.9
CCOC(=O)N1C(=O)[C@@](CC)(c2ccccc2)N1C(=O)OCC,96.6,185.1,0.8,-0.2,35.3*
Cc1cc2c(=O)n(Cc3ccco3)c(SCC(=O)c3ccc(Cl)s3)nc2s1,101.4,261.7,2.7,0.8,26.9*
Cc1[nH][nH]c(=O)c1C(c1ccc(N(C)C)c(Br)c1)c1c(C)[nH][nH]c1=O,90.5,68.6,59.7*,11.2,-1.7
CC[C@H]1c2[nH]c3ccccc3c2C[C@@H]2C(=O)N(c3ccc(F)cc3)C(=O)N21,97.9,441.9,-9.3,10.8,2.6
CC(C)c1nnc(NC(=O)CCC(=O)NCc2cccs2)s1,96.3,555.1,18.2*,18.9,-3.4
O=C(NC(=S)Nc1ccc2c(c1)OCCO2)c1ccccc1F,nt,236.2,12.9*,-0.2,1.1
Cc1cccc2cc(C#N)c(NCCNC(=O)NC3CCCCC3)nc12,nt,260.3,-0.4,20.8,-10.3
O=C(CSc1nccc(=O)[nH]1)Nc1ccc(Oc2ccccc2)cc1,96.3,233.5,0.6,15.1,1.1
Cc1cc(Oc2ccccc2F)nc(NCc2ccccc2)n1,-3.2*,nt,nt,-0.6,nt
COc1ccc(CC(=O)Nc2ccc(/C(C)=N/NC(=O)c3cccc([N+](=O)[O-])c3)cc2)cc1,77.5*,342.2,-0.9,17.3,1.0
